Data reported in ChEMBL document CHEMBL1140343, “3-Alkylamino-4H-1,2,4-benzothiadiazine 1,1-dioxides as ATP-sensitive potassium channel openers: effect of 6,7-disubstitution on potency and tissue selectivity” (J Med Chem, 2005).
pEC50, pIC50: −log10 of the molar value.

Legend:
Rattus norvegicus [1] = organism: Rattus norvegicus; experiment: Concentration required to inhibit insulin release in rat pancreatic islets by 50% upon incubation with the compound at 37 degree C for 90 mins; assay type: functional, organism-based; details: 1.5 h
Method in brief: (§1)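 Islets isolated by collagenase digestion from fed Wistar rats (180–220 g); groups of 10 preincubated 30 min at 37 °C in bicarbonate-buffered salt medium with 2.8 mM glucose and 0.5% albumin, gassed O2/CO2 95:5. Then incubated 90 min at 37 °C with 16.7 mM glucose plus drug. Insulin measured by radioimmunoassay; release expressed as % of drug-free 16.7 mM glucose control. IC50 estimated.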

Rattus norvegicus [2] = organism: Rattus norvegicus; experiment: Concentration required to relax KCl induced rat aorta ring contractions by 50% upon incubation with the compound at 37 degree C for 90 mins; assay type: functional, organism-based; details: 1.5 h
Method in brief: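 Endothelium-denuded transverse aortic rings (3–4 mm) from fed Wistar rats (180–220 g); isometric tension recorded by force transducer. After 60 min equilibration, rings contracted with 30 mM KCl; at stable tension, drug added cumulatively until maximal relaxation or 0.3 mM. Relaxation expressed as % of KCl contraction; EC50 taken from dose–response curves; mean ± SEM (n).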

Rattus norvegicus [3] = organism: Rattus norvegicus; experiment: Percent residual insulin release in rat pancreatic islets upon incubation with the compound (1 uM) at 37 degree C for 90 mins; assay type: functional; method in brief: as §1
Rattus norvegicus [4] = organism: Rattus norvegicus; experiment: Percent residual insulin release in rat pancreatic islets upon incubation with the compound (10 uM) at 37 degree C for 90 mins; assay type: functional; method in brief: as §1
Rattus norvegicus [5] = organism: Rattus norvegicus; experiment: Percent residual insulin release in rat pancreatic islets upon incubation with the compound (0.1 uM) at 37 degree C for 90 mins; assay type: functional; method in brief: as §1
Rattus norvegicus [6] = organism: Rattus norvegicus; experiment: Ratio of EC50 required to relax KCl induced rat aorta ring contractions to that of IC50 required to inhibit insulin release in rat pancreatic islets; assay type: functional
Rattus norvegicus [7] = organism: Rattus norvegicus; experiment: Percent residual insulin release in rat pancreatic islets upon incubation with the compound (50 uM) at 37 degree C for 90 mins; assay type: functional; method in brief: as §1

SMILES	pIC50 (Rattus norvegicus [1])	pEC50 (Rattus norvegicus [2])	Release (Rattus norvegicus [3]) [%]	Release (Rattus norvegicus [4]) [%]	Release (Rattus norvegicus [5]) [%]	Selectivity (Rattus norvegicus [6])	Release (Rattus norvegicus [7]) [%]
CC(C)NC1=NS(=O)(=O)c2cc(Cl)c(Cl)cc2N1	6.55	5.64	13.2	6.3	84.9	8.2	–
O=S1(=O)NC(NC2CC2)=Nc2cc(Cl)c(Cl)cc21	5.48	< 4.52	92.5	17.6	–	>9	–
CC(C)NC1=NS(=O)(=O)c2cc(F)c(NC(C)C)cc2N1	–	< 3.70	–	–	–	–	70.1
CC(C)NC1=NS(=O)(=O)c2cc(Cl)ccc2N1	6.14	–	36.2	4.9	90.4	49.7	–
C=CCNC1=Nc2cc(Cl)c(Cl)cc2S(=O)(=O)N1	5.72	5.92	68.5	13.5	–	0.63	–
CCNC1=NS(=O)(=O)c2cc(F)c(Cl)cc2N1	6.70	4.37	7.3	12.7	73.1	212	–
CCCNC1=NS(=O)(=O)c2cc(F)c(Cl)cc2N1	6.28	4.34	37.6	7.5	92	87.1	–
COc1cc2c(cc1Cl)NC(NC1CCC1)=NS2(=O)=O	6.29	4.63	38.1	9.2	90	45.9	–
COc1ccc2c(c1)S(=O)(=O)NC(NC(C)C)=N2	5.76	–	67.6	8.5	–	156.6	–
CC(C)NC1=NS(=O)(=O)c2cc(F)c(F)cc2N1	6.52	3.99	22.9	6.1	81.6	341.3	–
CC(C)CNC1=NS(=O)(=O)c2cc(F)c(F)cc2N1	5.25	< 4.52	86.9	42.3	–	>5.3	–
O=S1(=O)N=C(NC2CCC2)Nc2cc(NC3CCC3)c(F)cc21	–	–	–	–	–	–	88.6
CCNC1=NS(=O)(=O)c2cc(Cl)c(Cl)cc2N1	6.60	6.00	8.5	9.1	83.4	4	–
CC(C)NC1=NS(=O)(=O)c2cc(F)ccc2N1	6.12	4.37	47.3	3.7	96.9	56.7	–
O=S1(=O)NC(NC2CCC2)=Nc2cc(Cl)c(Br)cc21	5.92	5.18	57.2	9.5	–	5.5	–
CC(C)NC1=NS(=O)(=O)c2cc(Br)c(Cl)cc2N1	6.59	5.25	25.7	7.5	73.3	21.5	–
CC1=Nc2ccc(Cl)cc2S(=O)(=O)N1 [DIAZOXIDE]	–	–	87.5	73.9	–	1	–
CC(C)NC1=NS(=O)(=O)c2cc(F)c(Cl)cc2N1	6.80	4.38	5.7	7	64.4	259.4	–
CCCNC1=NS(=O)(=O)c2cc(F)c(NCCC)cc2N1	–	–	–	–	–	–	104.1
O=S1(=O)N=C(NC2CCC2)Nc2cc(Cl)c(F)cc21	6.64	4.40	15.3	12.8	74.5	173.5	–
CCCCCCNC1=NS(=O)(=O)c2cc(Cl)c(Cl)cc2N1	–	< 3.52	–	95.2	–	–	–
CCNC1=NS(=O)(=O)c2cc(OC)c(Cl)cc2N1	6.32	5.09	38	7.2	85.3	16.9	–
CCCNC1=NS(=O)(=O)c2cc(Cl)c(Cl)cc2N1	5.86	5.33	60.2	9.9	–	3.4	–
CCNC1=NS(=O)(=O)c2cc(F)c(F)cc2N1	6.43	4.18	22	10.5	94.5	180.3	–
CCNC1=NS(=O)(=O)c2cc(Br)c(Cl)cc2N1	6.57	5.48	19.7	7.9	79.5	12.2	–
COc1cc2c(cc1Cl)NC(NC(C)C)=NS2(=O)=O	6.62	4.43	20.6	7.7	73.8	154.2	–
CC(C)NC1=NS(=O)(=O)c2cc(Br)ccc2N1	6.33	5.32	34.9	8.1	91	10.2	–
O=S1(=O)NC(NC2CCC2)=Nc2cc(Cl)c(Cl)cc21	5.90	4.90	58.1	8.4	–	10.1	–
